We go through 15 compounds from ChEMBL document CHEMBL1146004, “Effect of substitution on novel tricyclic HIV-1 integrase inhibitors” (Bioorg Med Chem Lett, 2006).

SMILES strings stand for the structures. Converted amounts (≈) assume the structure as drawn.

The subject of one data set is MT4. Put plainly: Cytotoxicity against human MT4 cells. In kind it is functional.
Data set [1] has as its target Human immunodeficiency virus type 1 integrase (Human immunodeficiency virus 1, UniProt Q7ZJM1). Put plainly: Inhibition of HIV1 integrase strand transfer activity.
Data set [2] can be described thus: physchem. The settings on record: buffer, pH 2.2.
Data set [3] is described as follows: physchem. Particulars: buffer, pH 7.3.
Data set [4] deals with Human immunodeficiency virus 1. Kind of data set: Antiviral activity against HIV1 3B in MT4 cell line. In kind it is functional, organism-based. The settings on record: Human immunodeficiency virus 1, 3B. In short, it runs like this:
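MT-4 cells infected with HIV-1 IIIB at moi 0.01 for 3 h, then ~1.5 × 10⁴ cells/well added to 5-fold serial drug dilutions (9 concentrations, triplicate) in culture medium; 37 °C for 5 days. Viability read by CellTiter-Glo chemiluminescence after 10 min lysis at room temperature; EC50 derived.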

Chain of Human immunodeficiency virus type 1 integrase (Q7ZJM1 whole entry): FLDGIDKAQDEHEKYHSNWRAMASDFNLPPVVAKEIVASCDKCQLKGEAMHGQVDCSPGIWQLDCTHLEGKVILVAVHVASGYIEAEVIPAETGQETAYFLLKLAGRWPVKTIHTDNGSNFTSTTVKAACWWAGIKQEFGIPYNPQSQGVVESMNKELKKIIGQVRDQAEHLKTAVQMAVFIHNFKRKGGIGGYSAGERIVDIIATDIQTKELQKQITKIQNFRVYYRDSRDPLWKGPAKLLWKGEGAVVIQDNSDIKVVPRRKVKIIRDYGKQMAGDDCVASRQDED

One may read the CC50 as the concentration giving 50% cytotoxicity. Lower therefore signals greater toxicity to the cells. For orientation: IC50 means the concentration at which inhibition is half-maximal. A low value points to greater potency in that assay. `COc1c2c(c(O)c3ncccc13)C(=O)N(Cc1ccc(F)cc1)C2`: in the data set with MT4, the half-maximal cytotoxic concentration (CC50) stood at 5100 nM. For the same compound, in data set [1], the half-inhibitory concentration (IC50) came out at 60 nM.
The solubility is the dissolved amount per volume that the medium holds. A high value points to a readily soluble substance. As a reminder, the EC50 is the concentration that produces a half-maximal response. A low value points to higher potency in that assay. Consider `C=C1c2c(c(O)c3ncccc3c2OS(=O)(=O)N(C)C)C(=O)N1Cc1ccc(F)cc1`, for which the solubility in “physchem [2]” and in the data set “physchem [3]” was less than 1 µM in each case. The compound also came in with a cytotoxic concentration (CC50) with MT4 of 1650 nM. Further, it took 420 nM to reach half-maximal inhibition in data set [1] (IC50). This compound also showed an EC50 in data set [4] of 52 nM.
In the data set with MT4, `COc1c2c(c(O)c3ncccc13)C(=O)N(Cc1ccc(F)cc1)C2OC` (configuration not stated) showed a 50% cytotoxic concentration (CC50) of 11400 nM. This compound also gave an IC50 in data set [1] of 64 nM. The same compound gave a concentration giving a half-maximal response (EC50) in data set [4] of 415 nM.
For the compound `CC1c2c(c(O)c3ncccc3c2OS(=O)(=O)N(C)C)C(=O)N1Cc1ccc(F)cc1` (configuration not stated), the solubility in “physchem [2]” turned out to be 11 µM (≈ 4.9 µg/mL); in “physchem [3]”, 2 µM (≈ 0.891 µg/mL). The same compound showed a half-maximal cytotoxic concentration (CC50) in the data set on MT4 of 755 nM. The IC50 in data set [1] worked out at 815 nM. For the same compound, the 50% effective concentration (EC50) in data set [4] amounted to 8 nM.
In the same order, the values of `COc1c2c(c(O)c3ncccc13)C(=O)N(Cc1ccc(F)cc1)C2C` (configuration not stated) are 193 µM (≈ 68 µg/mL), 3 µM (≈ 1.06 µg/mL), 1600 nM, 88 nM and 77 nM.
Take `O=C1c2c(c(O)c3ncccc3c2O)C(=O)N1Cc1ccc(F)cc1`: the solubility in the data set “physchem [2]” and in “physchem [3]” was less than 1.4 µM each time. Moreover, the cytotoxic concentration (CC50) with MT4 is 19000 nM. Further, in data set [1], the IC50 was found to be 80 nM. Moreover, the EC50 in data set [4] stood at 7500 nM.
The compound `COc1c2c(c(O)c3ncccc13)C(=O)N(Cc1ccc(F)cc1)C2O` (configuration not stated) gave a CC50 in the data set on MT4 of 9740 nM. Moreover, inhibition in data set [1] was half-maximal at 36 nM (IC50). For the same compound, the EC50 in data set [4] was 256 nM.
As to `CN(C)S(=O)(=O)Oc1c2c(c(O)c3ncccc13)C(=O)N(Cc1ccc(F)cc1)C2`, the solubility was 7 µM (≈ 3.02 µg/mL) in the data set “physchem [2]” and less than 2.3 µM in the data set “physchem [3]”. It took 1400 nM to reach half-maximal cytotoxicity in the data set on MT4 (CC50). In addition, in data set [1], the IC50 came out at 255 nM.
Regarding `CN(C)S(=O)(=O)Oc1c2c(c(O)c3ncccc13)C(=O)N(Cc1ccc(F)cc1)C21CC1`, the solubility in “physchem [2]” was 11 µM (≈ 5.03 µg/mL); in the data set “physchem [3]”, 2.1 µM (≈ 0.961 µg/mL). In the data set with MT4, this compound came in with a 50% cytotoxic concentration (CC50) of 14200 nM. The compound further gave an IC50 in data set [1] of 357 nM. In addition, the EC50 in data set [4] was 443 nM.
In the same order, the values of `COc1c2c(c(O)c3ncccc13)C(=O)N(Cc1ccc(F)cc1)C21CC1` are 49 µM (≈ 17.9 µg/mL), 26 µM (≈ 9.47 µg/mL), 3300 nM, 7 nM and 124 nM.
`COc1c2c(c(O)c3ncccc13)C(=O)N(Cc1ccc(F)cc1)C2(C)C` displayed a CC50 with MT4 of 427 nM. Also, the IC50 in data set [1] was 210 nM. The same compound registered an EC50 in data set [4] of 1110 nM.
In the same order, the values of `C=C1c2c(c(O)c3ncccc3c2OC)C(=O)N1Cc1ccc(F)cc1` are 6100 nM, 150 nM and 375 nM.
In the same order, the values of `COc1c2c(c(O)c3ncccc13)C(=O)N(Cc1ccc(F)cc1)C2SCCC(=O)N1CCNCC1` (configuration not stated) are 5250 nM, 59 nM and 685 nM.
In the same order, the values of `COC(=O)CCSC1c2c(c(O)c3ncccc3c2OC)C(=O)N1Cc1ccc(F)cc1` (configuration not stated) are 2800 nM, 310 nM and 430 nM.
The compound `COc1c2c(c(O)c3ncccc13)C(=O)N(Cc1ccc(F)cc1)C2SCCC(=O)O` (configuration not stated) returned a 50% cytotoxic concentration (CC50) in the data set with MT4 of 24000 nM. Moreover, 295 nM corresponded to half-maximal inhibition in data set [1] (IC50). In data set [4], this compound gave a concentration giving a half-maximal response (EC50) of 3400 nM.
